Active and inactive are the calls of the source. The calls are words filed in the database; no cut-off is given here.
Columns and labels:
[1] = Clearance in Wistar rat plasma at 3 mg/kg, iv; assay type: ADME, organism-based; parameters: dose 3 mg/kg, route intravenous
How it was run: (§1)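 Wistar rats given an intravenous bolus of 3 mg/kg in 5% solutol solution. Plasma sampled at eight time points over 24 h. Drug quantified by LC-MS/MS against an internal standard. C0h is the concentration immediately after dosing; AUC0-inf, clearance, t1/2 and Vdss were also derived.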

[2] = AUC (0 to infinity) in Wistar rat liver at 10 mg/kg, po; assay type: ADME, organism-based; parameters: time infinity, dose 10 mg/kg, route oral
How it was run: (§2)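 Female Wistar rats given a single oral dose of 10 mg/kg in 10% DMSO. Plasma and liver sampled at eight time points over 24 h, three animals killed per time point. Drug levels measured by LC-MS/MS with an internal standard. […] Values are means ± SD (n = 3).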

[3] = Half life in Wistar rat liver at 10 mg/kg, po; assay type: ADME, organism-based; parameters: dose 10 mg/kg, route oral; how it was run: as §2
[4] = Drug concentration in Wistar rat liver at 10 mg/kg, po measured 6 hrs post dose; assay type: ADME, organism-based; parameters: dose 10 mg/kg, route oral; conditions: read-out: Drug uptake; how it was run: as §2
Rattus norvegicus [5] = assay: Reduction in plasma triglycerides in obese ZDF rat at 30 mg/kg, po for 3 days measured 4 hrs post last dose; assay type: functional, organism-based; parameters: dose 30 mg/kg
How it was run: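 Female obese ZDF rats, eight weeks old, dosed orally for 3 days with 30 mg/kg in 5% ethanol/5% solutol/90% PBS (n = 8); controls got vehicle, with lean controls alongside. Four hours after the last dose, aortic blood taken under isoflurane. Triglycerides measured by GPD-PAP method; means ± SEM.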

[6] = AUC (0 to infinity) in Wistar rat plasma at 10 mg/kg, po; assay type: ADME, organism-based; parameters: time infinity, dose 10 mg/kg, route oral; how it was run: as §2
[7] = Drug concentration in Wistar rat plasma at 10 mg/kg, po measured 6 hrs post dose; assay type: ADME, organism-based; parameters: dose 10 mg/kg, route oral; conditions: read-out: Drug uptake; how it was run: as §2
[8] = Ratio of AUC (0 to infinity) in liver to plasma of Wistar rat at 10 mg/kg, po; assay type: ADME, organism-based; parameters: dose 10 mg/kg, route oral
How it was run: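 Female Wistar rats received a single oral 10 mg/kg dose in 10% DMSO. Plasma and liver were sampled at eight time points over 24 h, with three animals killed per time point. Drug levels were measured by LC-MS/MS against an internal standard. Liver/plasma ratio was calculated from AUC0-inf.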

[9] = Half life in Wistar rat plasma at 10 mg/kg, po; assay type: ADME, organism-based; parameters: dose 10 mg/kg, route oral; how it was run: as §2
[10] = AUC (0 to infinity) in Wistar rat plasma at 3 mg/kg, iv; assay type: ADME, organism-based; parameters: dose 3 mg/kg, route intravenous, time infinity; how it was run: as §1
[11] = target: T1, Peroxisome proliferator-activated receptor delta (Homo sapiens) (UniProt Q03181); assay: Inhibition of PPARdelta
T1 sequence (whole entry): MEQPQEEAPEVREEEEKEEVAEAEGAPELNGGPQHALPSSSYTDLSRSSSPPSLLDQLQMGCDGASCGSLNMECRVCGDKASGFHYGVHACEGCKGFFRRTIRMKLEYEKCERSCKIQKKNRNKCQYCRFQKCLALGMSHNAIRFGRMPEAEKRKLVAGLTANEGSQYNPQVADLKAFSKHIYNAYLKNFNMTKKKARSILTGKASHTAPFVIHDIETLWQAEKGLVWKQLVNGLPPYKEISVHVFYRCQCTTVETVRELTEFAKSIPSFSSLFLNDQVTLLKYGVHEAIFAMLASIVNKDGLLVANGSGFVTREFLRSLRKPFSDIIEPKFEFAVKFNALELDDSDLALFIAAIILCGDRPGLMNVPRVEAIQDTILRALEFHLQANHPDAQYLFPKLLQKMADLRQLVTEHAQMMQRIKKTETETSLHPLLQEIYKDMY

Hepatocyte = assay: Stimulation of fat oxidation in human hepatocytes assessed as release of 3H2O from ss-oxidation of [9,10(n)-3[3H]palmitic acid after 4 hrs; assay type: functional, cell-based
How it was run: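 Attached human hepatocytes washed with PBS, then incubated in DMEM with 5 μM ³H-palmitic acid (15000 Bq/ml), 0.2 mg/mL BSA, 500 μM L-carnitine, 0.1% DMSO, 25 mM glucose and inhibitor. Started with 0.5 μCi [³H]palmitate. ³H₂O release measured after 4 h by scintillation. Expressed as fold of the 0 μM control; means ± SEM (n = 4).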

[12] = Cmax in Wistar rat liver at 10 mg/kg, po; assay type: ADME, organism-based; parameters: dose 10 mg/kg, route oral; how it was run: as §2
[13] = Cmax in Wistar rat plasma at 10 mg/kg, po; assay type: ADME, organism-based; parameters: dose 10 mg/kg, route oral; how it was run: as §2
[14] = Tmax in Wistar rat liver at 10 mg/kg, po; assay type: ADME, organism-based; parameters: dose 10 mg/kg, route oral; how it was run: as §2
[15] = target: T2, Pyruvate carboxylase, mitochondrial (Bos taurus) (UniProt Q29RK2); assay: Inhibition of bovine pyruvate carboxylase
T2 sequence (whole entry): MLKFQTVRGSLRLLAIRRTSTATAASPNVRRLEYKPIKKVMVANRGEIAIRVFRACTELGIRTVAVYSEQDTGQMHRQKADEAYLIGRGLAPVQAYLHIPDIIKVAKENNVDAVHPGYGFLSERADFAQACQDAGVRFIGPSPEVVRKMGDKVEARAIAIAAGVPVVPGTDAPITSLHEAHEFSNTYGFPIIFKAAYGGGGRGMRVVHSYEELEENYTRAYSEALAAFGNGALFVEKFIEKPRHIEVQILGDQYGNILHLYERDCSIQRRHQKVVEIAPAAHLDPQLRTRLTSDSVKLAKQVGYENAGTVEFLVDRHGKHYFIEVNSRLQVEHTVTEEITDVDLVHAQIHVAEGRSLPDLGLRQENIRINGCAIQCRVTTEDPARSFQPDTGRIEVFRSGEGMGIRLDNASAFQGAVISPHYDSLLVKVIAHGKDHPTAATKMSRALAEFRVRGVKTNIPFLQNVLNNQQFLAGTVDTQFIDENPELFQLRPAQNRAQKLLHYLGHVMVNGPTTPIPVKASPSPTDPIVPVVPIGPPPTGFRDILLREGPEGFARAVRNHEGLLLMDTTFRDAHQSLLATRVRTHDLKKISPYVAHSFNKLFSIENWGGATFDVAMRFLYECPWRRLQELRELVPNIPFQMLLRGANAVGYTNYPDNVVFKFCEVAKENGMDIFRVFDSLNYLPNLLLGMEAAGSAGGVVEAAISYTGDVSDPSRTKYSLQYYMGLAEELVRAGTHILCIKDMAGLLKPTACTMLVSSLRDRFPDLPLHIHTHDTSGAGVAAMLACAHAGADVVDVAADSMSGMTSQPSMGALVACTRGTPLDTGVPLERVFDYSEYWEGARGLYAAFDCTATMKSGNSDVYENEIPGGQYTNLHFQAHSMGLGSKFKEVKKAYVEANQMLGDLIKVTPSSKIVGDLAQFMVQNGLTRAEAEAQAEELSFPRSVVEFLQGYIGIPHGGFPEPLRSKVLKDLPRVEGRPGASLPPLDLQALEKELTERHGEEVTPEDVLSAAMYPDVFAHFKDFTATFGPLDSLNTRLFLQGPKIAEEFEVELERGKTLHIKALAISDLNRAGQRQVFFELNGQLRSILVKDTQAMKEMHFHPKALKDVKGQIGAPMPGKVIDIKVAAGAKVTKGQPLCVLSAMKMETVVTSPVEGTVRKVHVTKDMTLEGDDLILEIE

[16] = Volume of distribution at steady state in Wistar rat plasma at 3 mg/kg, iv; assay type: ADME, organism-based; parameters: dose 3 mg/kg, route intravenous; how it was run: as §1
Rattus norvegicus [17] = assay: Plasma concentration in Wistar rat at 3 mg/kg, iv measured immediately after dosing; assay type: ADME, organism-based; parameters: dose 3 mg/kg, route intravenous; conditions: in vivo; how it was run: as §1
[18] = Oral bioavailability in Wistar rat at 10 mg/kg; assay type: ADME, organism-based; conditions: in vivo
[19] = Half life in Wistar rat plasma at 3 mg/kg, iv; assay type: ADME, organism-based; parameters: dose 3 mg/kg, route intravenous; how it was run: as §1

- clearance [1]: 1.6 L/h/kg
- AUC(0-inf) [2]: 120 µM·h
- half-life [3]: 3 h
- concentration at 6 h [4]: 7.59 µM
- AUC(0-inf) [6]: 19 µM·h
- concentration at 6 h [7]: 1.59 µM
- Kp [8]: 6
- half-life [9]: 1.8 h
- AUC(0-inf) [10]: 5.6 µM·h
- inhibition [11]: inactive
- Cmax [12]: 21.8 µM
- Cmax [13]: 3.5 µM
- Tmax [14]: 2 h
- inhibition [15]: inactive
- Vd [16]: 2.6 L/kg
- concentration (Rattus norvegicus [17]): 5.2 µM
- bioavailability [18]: 98%
- half-life [19]: 1.5 h
SMILES: CC(=O)N[C@@H](C)CCc1ccc(Oc2ccc(OC(C)C)nc2)cc1
- Activity (Rattus norvegicus [5]): Active
- Activity (Hepatocyte): Dose-dependent effect
